{"source": "paper PMC2741010", "about": "(Biochemistry, 2009)", "test_in_all_cases": "3′-CMP titration followed by 1H-15N HSQC, NMR line shape analysis", "key": {"RNase A (H48A)": {"biological_target": "T1, RNase A (H48A) (Bos taurus, UniProt P61823, H74A)", "T1 sequence (P61823 27-150 H74A)": "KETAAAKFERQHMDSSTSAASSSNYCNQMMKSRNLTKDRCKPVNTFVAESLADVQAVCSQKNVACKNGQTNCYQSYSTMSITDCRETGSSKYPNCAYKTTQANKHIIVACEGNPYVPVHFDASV", "type": "binding"}, "WT RNase A": {"biological_target": "T2, WT RNase A (Bos taurus, UniProt P61823)", "T2 sequence (P61823 27-150)": "T1 sequence (P61823 27-150 H74A) with A48H", "type": "binding, bovine", "conditions": "for koff: global two-state fit of residues, 298 K, pH 6.4", "procedure,_shortened": "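Each point recorded as a 1H-15N sensitivity-enhanced HSQC at 11.7 T, with spectral widths of 1600 Hz (t1) and 7000 Hz (t2). Kd and koff were taken from NMR line-shape fits of backbone amide shift changes.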"}, "[1]": {"biological_target": "T3, RNase AECP (RNase A with loop 1 from ECP) (Bos taurus, UniProt P61823, DEL40-47/INS50PP/S49L/Y51R)", "T3 sequence (P61823 with tags, fused parts or gaps DEL40-47/S49L/INS50PP/Y51R)": "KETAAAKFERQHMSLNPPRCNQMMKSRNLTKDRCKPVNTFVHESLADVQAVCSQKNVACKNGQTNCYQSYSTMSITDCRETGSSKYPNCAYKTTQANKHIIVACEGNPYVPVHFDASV", "type": "binding"}}, "note": "Changes are numbered by the printed parent chain. Values joined by “and” are separate entries in the source; they are usually repeats but may differ in a detail not shown here. Identical values can stand only once.", "data": [{"smiles": "Nc1ccn([C@@H]2O[C@H](CO)[C@@H](OP(=O)(O)O)[C@H]2O)c(=O)n1", "note": "[3′-CMP, cytidine-3′-monophosphate]", "values": [{"measurement": "Kd", "setting": "RNase A (H48A)", "value": "895 ± 50", "unit": "µM"}, {"measurement": "decrease in koff relative to WT", "setting": "RNase A (H48A); H48A vs WT RNase A", "value": "10 fold and ~ 10 fold"}, {"measurement": "reduction of binding affinity relative to WT", "setting": "RNase A (H48A); H48A vs WT RNase A", "value": "~ 12 fold"}, {"measurement": "kon", "setting": "RNase A (H48A); RNase A H48A mutant, kon determined from koff/Kd", "value": "1.59 × 10^5 ± 2.30 × 10^4 M^−^1s^−^1"}, {"measurement": "koff", "setting": "RNase A (H48A); pH 6.4", "value": "142 ± 19", "unit": "s⁻¹"}, {"measurement": "Kd", "setting": "WT RNase A", "value": "74 ± 2", "unit": "µM"}, {"measurement": "koff", "setting": "WT RNase A; WT RNase A", "value": "1155 ± 120", "unit": "s⁻¹"}, {"measurement": "kon", "setting": "WT RNase A; WT RNase A, kon determined from koff/Kd", "value": "1.56 × 10^7 ± 1.67 × 10^6 M^−^1s^−^1"}, {"measurement": "koff", "setting": "WT RNase A; pH 6.4, WT RNase A", "value": "~1200", "unit": "s⁻¹"}, {"measurement": "Kd", "setting": "[1]", "value": "300 ± 16", "unit": "µM"}, {"measurement": "kon", "setting": "[1]; RNase AECP chimera, kon determined from koff/Kd", "value": "3.20 × 10^5 ± 3.45 × 10^4 M^−^1s^−^1"}, {"measurement": "decrease in koff relative to WT", "setting": "[1]; RNase AECP vs WT RNase A", "value": "10 fold and ~ 10 fold"}, {"measurement": "reduction of binding affinity relative to WT", "setting": "[1]; RNase AECP vs WT RNase A", "value": "~ 4 fold"}, {"measurement": "koff", "setting": "[1]; pH 6.4", "value": "96 ± 9", "unit": "s⁻¹"}]}]}
